# Data taken from publication PMC3793015 (Journal of agricultural and food chemistry, 2013).
# How the values were obtained:
# Caco-2 cells = experiment: Cellular uptake, metabolism and transport of α-MG on Transwell inserts; type: in vitro ADME, human
# In short: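 Caco-2 cells were differentiated 21–25 days post-confluence on Transwell inserts. Compound (12 μM) in Tween 40 micelles was added apically for 24 h. Activated cultures had 5 ng/mL IL-1β for 4 h, then a PBS wash. Apical medium, basolateral medium and cell monolayer were collected separately and analysed by RP-HPLC for free and conjugated xanthones. Amounts are % of initial compound; mean ± SD, n ≥ 5.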
# HepG2 cells = experiment: Cellular uptake and metabolism of α-MG; type: in vitro ADME, human
# In short: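 HepG2 monolayers, 2 days post-confluence, received 9.0 μM compound as a DMSO stock added to 10% FBS medium for 24 h. Activated cultures had 10 ng/mL TNF-α for 4 h and a PBS wash first. Medium and cells were collected separately, extracted and analysed by RP-HPLC for free and glucuronidated/sulfated xanthones. Quantification used retention time, UV spectrum and five-point standard curves, as % of initial amount; mean ± SD, n ≥ 5.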
# MDM cells = experiment: Cellular uptake and metabolism of α-MG; type: in vitro ADME, human; conditions: 24 h
# In short: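 Monocytes came from buffy-coat mononuclear cells, isolated on Ficoll and by clumping, then differentiated 6 days with 50 ng/mL M-CSF (97% CD14/CD11b-positive). Compound (3.3 μM) was delivered in 100% FBS, diluted to 10% FBS in RPMI 1640, for 24 h. Activated cultures first had 100 ng/mL LPS for 4 h, then a PBS wash. Medium and cells were analysed separately by RP-HPLC, including conjugates; mean ± SD, n ≥ 5.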
# [1] = Stability of α-MG during incubation in cell-free culture media; type: physicochemical; conditions: for calculated rate of α-MG loss per hour: DMSO, 24 h incubation; for recovery of α-MG after 24 h incubation: Tween 40 micelles
# In short: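 Compound was incubated cell-free for 24 h at 37 °C in RPMI, MEM, DMEM or McCoy's 5A, sampled at 0, 4, 8 and 24 h, extracted and analysed by RP-HPLC. Vehicles tested were: DMSO into medium without FBS or with 10% FBS (final DMSO <0.03%); Tween 40 micelles (final <0.02%) in DMEM or McCoy's; compound preincubated 48 h in 100% FBS, diluted 1:10 in RPMI 1640. Mean ± SD, n = 3 dishes.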
# [2] = system: LPS-induced production of NO in RAW 264.7 cells; experiment: LPS-induced production of NO; type: cell-based, murine; conditions: RAW 264.7, data not shown
# In short: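 RAW 264.7 cells, 2 days post-confluence, were pretreated 2 h with compound (DMSO stock into 10% FBS medium). They were then stimulated 16 h with 5 ng/mL E. coli O111:B4 LPS. NO production was estimated as medium nitrite by the Griess reaction.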
# MDM = experiment: Cytotoxicity of α-MG; type: cell-based, human; conditions: read-out: IC50 (cytotoxicity), 24 h, 10% FBS delivery
# In short: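 Cytotoxicity was judged by phase-contrast morphology and MTT reduction to formazan after exposure to increasing compound concentrations. Exposure was 24 h for RAW 264.7, MDM, HepG2 and HT-29, 8 h for PMA-differentiated THP-1, and 4 h for differentiated Caco-2. Delivery was DMSO into 10% FBS medium for RAW 264.7, THP-1 and HepG2; FBS-complexed compound at 10% FBS in RPMI 1640 for MDM; Tween 40 micelles for Caco-2 and HT-29.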
# [3] = 24 h after addition of α-MG, control cultures, nd: not detected
# [4] = Caco-2 Transwell, 12 μM apical, 24 h
smiles,measurement,setting,value
"COc1c(O)cc2oc3cc(O)c(CC=C(C)C)c(O)c3c(=O)c2c1CC=C(C)C [α-MG, α-mangostin]","xanthone in media, Caco-2","Caco-2 cells; 0 h, amount of α-MG at start",20741 ± 261 pmol/dish
same,"intracellular profile table, α-MG at 0 h, Caco-2","Caco-2 cells; 0 h, control cultures",20741 ± 261 pmol/dish
same,"intracellular xanthone, Caco-2",Caco-2 cells; [3],3000 ± 551 pmol/dish
same,"ratio of free to conjugated xanthones in apical medium, activated vs control","Caco-2 cells; Caco-2, 5 ng/mL IL-1β, 24 h, p < 0.05",increased
same,"recovery of xanthones, of α-MG added","Caco-2 cells; Caco-2, 24 h",approximately 65%
same,amount of xanthones and ratio of conjugated to free xanthones transported into basolateral compartment,"Caco-2 cells; Caco-2, treatment with IL-1β vs control, p < 0.05",increased
same,conjugated xanthones in basolateral medium,Caco-2 cells; [4],1.7 ± 0.3%
same,conjugated xanthones in cells,Caco-2 cells; [4],10 ± 3%
same,conjugates in apical medium,Caco-2 cells; [4],11 ± 2%
same,free xanthones in apical medium,Caco-2 cells; [4],35 ± 1%
same,free xanthones in basolateral medium,Caco-2 cells; [4],0.8 ± 0.1%
same,free xanthones in cells,Caco-2 cells; [4],6 ± 0.6%
same,"xanthones in apical medium (total), of initial α-mangostin",Caco-2 cells; [4],47 ± 3%
same,"xanthones in basolateral medium (total), of initial α-mangostin",Caco-2 cells; [4],3 ± 0.3%
same,"xanthones in cells (total), of initial α-mangostin",Caco-2 cells; [4],16 ± 3%
same,"intracellular ratio of free to conjugated xanthones, activated vs control","Caco-2 cells; Caco-2 cells, 5 ng/mL IL-1β 4 h before α-MG, 24 h, p < 0.05",increased
same,"xanthone in media, HepG2","HepG2 cells; 0 h, amount of α-MG at start",17834 ± 115 pmol/dish
same,"intracellular profile table, α-MG at 0 h, HepG2","HepG2 cells; 0 h, control cultures",17834 ± 115 pmol/dish
same,"intracellular xanthone, HepG2",HepG2 cells; [3],9344 ± 298 pmol/dish
same,"intracellular ratio of free to conjugated xanthones, activated vs control","HepG2 cells; HepG2, 10 ng/mL TNF-α 4 h before α-MG, 24 h, p < 0.05",increased
same,"free xanthones in spent medium, of initial α-MG","HepG2 cells; HepG2, 9.0 μM, 24 h, control",36 ± 2%
same,"free α-MG in cells, of total","HepG2 cells; HepG2, 9.0 μM, 24 h, control",27 ± 3%
same,"glucuronidated/sulfated conjugates of α-MG in cells, of total","HepG2 cells; HepG2, 9.0 μM, 24 h, control",29 ± 3%
same,recovery of α-MG equivalents added,"HepG2 cells; HepG2, 24 h",91 ± 4%
same,"free xanthones in spent medium, of initial α-MG","MDM cells; 3.3 μM, control",57 ± 4%
same,"free α-MG in cells, of total","MDM cells; 3.3 μM, control",22 ± 5%
same,"glucuronidated/sulfated conjugates of α-MG in cells, of total","MDM cells; 3.3 μM, control",20 ± 10%
same,recovery of α-MG equivalents added,MDM cells,99 ± 12%
same,calculated rate of α-MG loss per hour,"[1]; DMEM lacking FBS, cell free",3.2%
same,recovery of α-MG after 24 h incubation,"[1]; DMEM without FBS, cell free",110 ± 3
same,stability of α-MG during 24 h incubation,"[1]; DMSO stock added to media (RPMI 1640, MEM, DMEM) with 10% (v/v) FBS, cell free",101 ± 6%
same,calculated rate of α-MG loss per hour,"[1]; MEM lacking FBS, cell free",4.0%
same,calculated rate of α-MG loss per hour,"[1]; McCoy's 5A lacking FBS, cell free",2.3%
same,recovery of α-MG after 24 h incubation,"[1]; McCoy's medium without FBS, cell free",108 ± 4
same,calculated rate of α-MG loss per hour,"[1]; RPMI lacking FBS, cell free",2.7%
same,stability of α-MG after 24 h,"[1]; added to 100% FBS diluted 1:10 (v:v) into RPMI 1640, cell free",95 ± 8%
same,inhibition of LPS-induced production of NO,[2]; 1 μM,50%
same,inhibition of LPS-induced production of NO,[2]; 3 μM,61%
same,inhibition of LPS-induced production of NO,[2]; 10 μM,78%
same,IC50,MDM,> 12 µM
